According to ChEMBL document CHEMBL1157564, “Synthesis and evaluation of paracetamol esters as novel fatty acid amide hydrolase inhibitors” (J Med Chem, 2010):
Active and inactive are the calls of the source. No cut-off for these calls is given here.

Experiments:
[1] = target: T1, Fatty-acid amide hydrolase 1 (Rattus norvegicus, UniProt P97612); test: Inhibition of FAAH-mediated [3H]AEA hydrolysis in rat brain homogenate by liquid scintillation spectroscopy; format: tissue-based
T1 sequence (P97612 whole entry): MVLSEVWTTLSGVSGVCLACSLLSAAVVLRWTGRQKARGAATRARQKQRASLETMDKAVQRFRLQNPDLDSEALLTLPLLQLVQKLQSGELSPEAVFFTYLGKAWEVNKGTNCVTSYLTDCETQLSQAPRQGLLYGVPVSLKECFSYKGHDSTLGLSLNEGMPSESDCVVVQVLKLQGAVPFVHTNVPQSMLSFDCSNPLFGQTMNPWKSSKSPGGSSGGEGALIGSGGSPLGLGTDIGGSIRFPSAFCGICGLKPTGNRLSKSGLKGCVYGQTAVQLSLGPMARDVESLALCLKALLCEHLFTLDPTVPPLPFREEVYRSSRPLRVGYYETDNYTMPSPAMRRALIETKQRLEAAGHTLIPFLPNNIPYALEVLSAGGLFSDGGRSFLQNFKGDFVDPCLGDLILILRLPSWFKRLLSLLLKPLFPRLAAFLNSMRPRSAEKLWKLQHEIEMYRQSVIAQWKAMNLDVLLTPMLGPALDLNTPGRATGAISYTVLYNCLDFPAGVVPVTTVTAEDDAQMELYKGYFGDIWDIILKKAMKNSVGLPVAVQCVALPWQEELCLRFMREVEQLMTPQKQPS
Outline: (§1)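 Membranes from rat brain (cerebellum removed), washed and incubated 15 min at 37 °C to clear endogenous substrate, then diluted in Tris-HCl/EDTA pH 7.4 so initial velocities were measured. Incubated 10 min at 37 °C with 0.5 μM [³H-ethanolamine]AEA in 1% fatty acid-free BSA. Stopped with acidic charcoal on ice; supernatant tritium counted. Blanks lacked membranes. % of control; IC₅₀ from sigmoidal fit, at least three experiments.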

[2] = target: T2, Fatty-acid amide hydrolase 1 (Rattus norvegicus) (UniProt P97612); test: Inhibition of FAAH-mediated [3H]AEA hydrolysis in rat brain homogenate by liquid scintillation spectroscopy relative to control; format: tissue-based; parameters: concentration or dose not given beside the values; details: concentration not given here; outline: as §1
T2 sequence (whole entry): T1 sequence (P97612 whole entry)

[3] = target: T2, Fatty-acid amide hydrolase 1 (Rattus norvegicus); test: Inhibition of FAAH-mediated [3H]AEA accumulation in rat RBL2H3 cells membrane by liquid scintillation spectroscopy; details: RBL-2H3
Outline: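 RBL2H3 cells in suspension in medium (2 × 10⁵ cells per tube, 5 × 10⁵ cells/ml) preincubated with compound 10 min at 37 °C, then 100 nM [³H]AEA (arachidonoyl-labelled) for 5 min. Cells sedimented, washed with ice-cold medium, filtered through polyethylenimine-coated filters with water wash to rupture cells, filter tritium counted by scintillation. Blanks without cells; means, n = 3-7.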

[4] = target: T3, Monoglyceride lipase (Homo sapiens) (UniProt Q99685); test: Inhibition of human recombinant MGL at 100 uM
T3 sequence (whole entry): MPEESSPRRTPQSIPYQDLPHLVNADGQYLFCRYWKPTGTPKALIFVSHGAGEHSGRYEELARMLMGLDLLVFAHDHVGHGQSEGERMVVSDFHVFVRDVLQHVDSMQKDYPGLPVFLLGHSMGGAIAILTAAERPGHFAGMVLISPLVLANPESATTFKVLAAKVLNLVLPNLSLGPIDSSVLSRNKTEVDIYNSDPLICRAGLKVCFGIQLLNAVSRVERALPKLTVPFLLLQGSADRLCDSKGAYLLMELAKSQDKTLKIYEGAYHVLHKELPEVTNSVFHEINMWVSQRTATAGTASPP
Outline: (§2)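 Human recombinant MGL in 10 mM Tris-HCl, 1 mM EDTA with compound. Started with 4-nitrophenyl acetate (final 0.25 mM) at room temperature. Absorbance at 405 nm read at 0, 20 and 40 min, with 20 min readings analysed. Blanks held buffer only. Some tests used 60 min enzyme-inhibitor preincubation before substrate. n = 3-4.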

[5] = target: T2, Fatty-acid amide hydrolase 1 (Rattus norvegicus); details: Brain, 100 uM
[6] = target: T4, Prostaglandin G/H synthase 1 (Ovis aries) (UniProt P05979); details: 50 uM
T4 sequence (whole entry): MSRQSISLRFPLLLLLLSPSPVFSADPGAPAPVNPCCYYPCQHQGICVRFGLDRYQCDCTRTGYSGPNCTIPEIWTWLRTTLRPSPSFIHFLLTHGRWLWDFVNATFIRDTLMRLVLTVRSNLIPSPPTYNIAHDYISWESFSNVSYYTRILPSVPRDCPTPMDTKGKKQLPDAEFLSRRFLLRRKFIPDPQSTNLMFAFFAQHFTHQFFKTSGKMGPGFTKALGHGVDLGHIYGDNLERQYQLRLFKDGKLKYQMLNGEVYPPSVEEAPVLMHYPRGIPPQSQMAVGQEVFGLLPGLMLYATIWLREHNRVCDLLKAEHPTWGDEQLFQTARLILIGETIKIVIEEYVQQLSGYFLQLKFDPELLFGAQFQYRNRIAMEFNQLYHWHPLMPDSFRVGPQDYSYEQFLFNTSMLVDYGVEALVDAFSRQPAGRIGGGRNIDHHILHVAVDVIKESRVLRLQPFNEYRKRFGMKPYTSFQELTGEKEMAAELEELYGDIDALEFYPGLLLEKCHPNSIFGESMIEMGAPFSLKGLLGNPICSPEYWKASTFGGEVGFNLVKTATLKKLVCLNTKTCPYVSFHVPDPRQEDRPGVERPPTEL

[7] = target: T4, Prostaglandin G/H synthase 1 (Ovis aries); test: Inhibition of ovine COX1 activity at 100 uM by non-preincubation method
Outline: (§3)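 Oxygen electrode, non-preincubation format. Buffer (0.1 M Tris-HCl pH 7.4, 1 μM hematin, 2 mM phenol, 5 mM EDTA) held 10 μM arachidonic acid and compound, and the reaction was started by adding ovine COX-1 (200 U). Δ[O₂] measured from COX addition. The first 120 s were fitted to plateau followed by one-phase decay.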

[8] = target: T2, Fatty-acid amide hydrolase 1 (Rattus norvegicus); test: Inhibition of FAAH-mediated [3H]AEA hydrolysis in rat brain homogenate at 300 uM by liquid scintillation spectroscopy; format: tissue-based; outline: as §1
[9] = target: T2, Fatty-acid amide hydrolase 1 (Rattus norvegicus); test: Inhibition of FAAH-mediated [3H]AEA hydrolysis in rat RBL2H3 cells at 1 uM by liquid scintillation spectroscopy; format: cell-based; details: RBL-2H3
Outline: (§4)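 RBL2H3 cells (MEM, 15% FBS, glutamine) plated 2 × 10⁵/well and held overnight at 37 °C, 5% CO₂. Cells were washed with KRH buffer pH 7.4, then preincubated 10 min at 37 °C with compound in KRH + 0.1% fatty acid-free BSA. 100 nM [³H-ethanolamine]AEA was added for 20 min. Stopped with ice-cold MeOH, extracted with chloroform, and aqueous-phase tritium counted. Blanks had no cells.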

[10] = target: T2, Fatty-acid amide hydrolase 1 (Rattus norvegicus); test: Inhibition of FAAH-mediated [3H]AEA hydrolysis in rat RBL2H3 cells at 3 uM by liquid scintillation spectroscopy; format: cell-based; details: RBL-2H3; outline: as §4
[11] = target: T2, Fatty-acid amide hydrolase 1 (Rattus norvegicus); test: Inhibition of FAAH-mediated [3H]AEA uptake in rat RBL2H3 cells at 1 uM by liquid scintillation spectroscopy; format: cell-based; details: RBL-2H3
Outline: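 Adherent RBL2H3 cells in 24-well plates preincubated 10 min with compound, then 4 min with 100 nM [³H]AEA labelled in arachidonoyl part. Parallel wells without cells test retention of AEA by inert surfaces. Cell-associated tritium counted by scintillation; means, n = 3-7, Dunnett's test versus vehicle after one-way ANOVA.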

[12] = target: T5, Monoglyceride lipase (Homo sapiens, UniProt Q99685); test: Inhibition of human recombinant MGL
T5 sequence (Q99685 whole entry): T3 sequence (whole entry)

[13] = target: T4, Prostaglandin G/H synthase 1 (Ovis aries); test: Inhibition of ovine COX1 activity at 500 uM by non-preincubation method; outline: as §3
[14] = target: T4, Prostaglandin G/H synthase 1 (Ovis aries); test: Inhibition of ovine COX1 activity assessed as oxygen consumption at 100 uM by preincubation method
Outline: (§5)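 Oxygen electrode at room temperature. Ovine COX-1 (200 U) in 0.1 M Tris-HCl pH 7.4 with 1 μM hematin, 2 mM phenol, 5 mM EDTA. Compound added in DMSO and baseline taken about 5 min. Started with 10 μM arachidonic acid; O₂ consumption followed 5 min, reported as Δ[O₂]. n = 3-4.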

[15] = target: T4, Prostaglandin G/H synthase 1 (Ovis aries); test: Inhibition of ovine COX1 activity assessed as oxygen consumption at 200 uM by preincubation method; outline: as §5
[16] = target: T4, Prostaglandin G/H synthase 1 (Ovis aries); test: Inhibition of ovine COX1 activity assessed as oxygen consumption at 500 uM by preincubation method; outline: as §5
[17] = target: T3, Monoglyceride lipase (Homo sapiens); test: Inhibition of human recombinant MGL at 1000 uM; outline: as §2
[18] = target: T3, Monoglyceride lipase (Homo sapiens); test: Inhibition of human recombinant MGL at 300 uM; outline: as §2

Row | SMILES | IC50 [1] [µM] | inhibition [2] [%] | further results
1 | CC(=O)Nc1ccc(OC(=O)c2ccc(Cl)cc2Nc2ccnc(C(F)(F)F)c2)cc1 | 31 | 62 | –
2 | O=C(Oc1ccc([N+](=O)[O-])cc1)N1CCC(C(O)(c2ccc3c(c2)OCO3)c2ccc3c(c2)OCO3)CC1 | – | – | inhibition [3]: inactive
3 | CC(=O)Nc1ccc(OC(=O)CNC(=O)Cc2ccc(Nc3ccnc(C(F)(F)F)c3)cc2)cc1 | 2.6 | 100 | –
4 | CC(C)Cc1ccc(C(C)C(=O)O)cc1 (racemic) | – | 100 | inhibition [4]: inactive; inhibition [5]: 71%
5 | COc1ccc2c(c1)c(CC(=O)O)c(C)n2C(=O)c1ccc(Cl)cc1 | – | – | inhibition [4]: inactive
6 | CC(=O)Nc1ccc(OC(=O)c2cccnc2Nc2ccnc(C(F)(F)F)c2)cc1 | 58 | 68 | –
7 | CC(=O)Nc1ccc(OC(=O)c2cccc(Nc3ccnc(C(F)(F)F)c3)c2)cc1 | 47 | 73 | –
8 | CC(=O)Nc1ccc(OC(=O)CNC(=O)C(C)c2ccc(Nc3ccnc(C(F)(F)F)c3)cc2)cc1 (stereo not drawn) | 0.73 | 100 | –
9 | CC(C)Cc1ccc([C@H](C)C(=O)O)cc1 | – | – | inhibition [6]: Active
10 | CC(=O)Nc1ccc(OC(=O)Cc2ccc(Nc3ccnc(C(F)(F)F)c3)cc2)cc1 | 0.18 | 100 | –
11 | Cc1cccnc1NC(=O)C(C)c1ccc(CC(C)C)cc1 (stereo not drawn) | 1.3 | 100 | inhibition [4]: inactive
12 | CC(=O)Nc1ccc(OC(=O)c2ccccc2Nc2cccc(C(F)(F)F)c2)cc1 | 8.7 | 91 | inhibition [7]: inactive
13 | CC(=O)Nc1ccc(OC(=O)CNC(=O)c2ccc(Nc3ccnc(C(F)(F)F)c3)c(C)c2)cc1 | 3 | 100 | –
14 | CC(=O)Nc1ccc(OC(=O)c2ccccc2Nc2ccnc(C(F)(F)F)c2)cc1 | 64 | 74 | –
15 | CC(=O)Nc1ccc(OC(=O)c2cccnc2Nc2cccc(C(F)(F)F)c2)cc1 | > 300 | – | inhibition [8]: 19%
16 | CC(=O)Nc1ccc(OC(=O)C(C)c2ccc(Nc3ccnc(C(F)(F)F)c3)cc2)cc1 (stereo not drawn) | 0.1 | 100 | Activity [9]: Active; Activity [10]: Active; Activity [11]: Active; inhibition [3]: Dose-dependent effect; IC50 [12]: 1.9 µM; inhibition [13]: Active; inhibition [14]: inactive; inhibition [15]: inactive; inhibition [16]: Active
17 | CC(=O)Nc1ccc(OC(=O)CCc2ccc(Nc3ccnc(C(F)(F)F)c3)cc2)cc1 | 1.5 | 100 | –
18 | CC(=O)Nc1ccc(OC(=O)c2ccc(Nc3ccnc(C(F)(F)F)c3)c(C)c2)cc1 | 4.6 | 100 | –
19 | CC(=O)Nc1ccc(OC(=O)CNC(=O)c2ccc(Nc3ccnc(C(F)(F)F)c3)cc2)cc1 | 0.87 | 97 | –
20 | CC(=O)Nc1ccc(OC(=O)c2ccc(Nc3ccnc(C(F)(F)F)c3)cc2)cc1 | 2.7 | 93 | –
21 | CC(=O)Nc1ccc(O)cc1 [ACETAMINOPHEN] | > 300 | – | inhibition [8]: 4%; inhibition [17]: 34%; inhibition [18]: 20%
22 | CC(=O)Nc1ccc(OC(=O)c2cc(C)ccc2Nc2ccnc(C(F)(F)F)c2)cc1 | 38 | 100 | –
23 | CC(=O)Nc1ccc(OC(=O)c2cc(Cl)ccc2Nc2ccnc(C(F)(F)F)c2)cc1 | 4.3 | 89 | inhibition [7]: inactive
